Measurements taken from ChEMBL document CHEMBL4118275, “Synthesis of coumarin derivatives and their cytoprotective effects on t-BHP-induced oxidative damage in HepG2 cells” (Bioorg Med Chem Lett, 2018).
Activity calls are given as the source filed them. The rule behind the calls is not given here.

Key:
HepG2 [1] = assay: Cytotoxicity against human HepG2 cells at 10 uM; assay type: cell-based; conditions: hepg2, 10 µM
HepG2 [2] = assay: Cytoprotective activity against 100 uM t-BHP-induced oxidative stress in human HepG2 cells assessed as cell viability preincubated for 1 hr followed by t-BHP addition measured after 3 hrs by CCK-8 assay (reference value: 22%); assay type: functional
[3] = Antioxidant activity assessed as DPPH radical scavenging activity measured after 30 mins; assay type: functional
Summary of the method: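 DPPH radical scavenging was measured, and activity is given as EC50 in μM.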

HepG2 [4] = assay: Cytoprotective activity against 1 mM t-BHP-induced oxidative stress in human HepG2 cells assessed as cell viability preincubated for 1 hr followed by t-BHP addition measured after 3 hrs by CCK-8 assay; assay type: functional
HepG2 [5] = assay: Cytoprotective activity against 100 uM t-BHP-induced cell damage in human HepG2 cells assessed as increase in mitochondrial membrane potential preincubated for 1 hr followed by t-BHP addition measured after 3 hrs by rhodamine 123 staining based fluorescence microscopy; assay type: functional
Summary of the method: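 HepG2 cells were pretreated with sample, then exposed to 100 μM t-BHP and stained with Rhodamine 123. Mitochondrial membrane potential was judged from fluorescence microscopy images against untreated control and t-BHP-only cells.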

Compound: COc1ccc(/C=C/C(=O)OC2Cc3c(ccc4ccc(=O)oc34)OC2(C)C)cc1OC (stereo not given)
- Activity (HepG2 [1]): Non-Toxic
- Activity (HepG2 [2]): inactive

Compound: O=c1c(O)c(-c2ccc(O)c(O)c2)oc2cc(O)cc(O)c12 [QUERCETIN]
- Activity (HepG2 [2]): 62%
- EC50 [3]: 0.17 µM

Compound: COc1cc(/C=C/C(=O)OC2Cc3c(ccc4ccc(=O)oc34)OC2(C)C)cc(OC)c1OC (stereo not given)
- Activity (HepG2 [1]): Non-Toxic
- Activity (HepG2 [2]): inactive

Compound: CC1(C)Oc2cc3oc(=O)ccc3cc2CC1OC(=O)/C=C/c1ccc(O)cc1 (stereo not given)
- Activity (HepG2 [1]): Non-Toxic
- Activity (HepG2 [2]): inactive

Compound: COc1ccc(/C=C/C(=O)OC2Cc3c(ccc4ccc(=O)oc34)OC2(C)C)cc1 (stereo not given)
- Activity (HepG2 [1]): Non-Toxic
- Activity (HepG2 [2]): inactive

Compound: CC(C)(O)C1Cc2c(ccc3ccc(=O)oc23)O1 (stereo not given)
- Activity (HepG2 [1]): Non-Toxic
- Activity (HepG2 [2]): inactive

Compound: CC(C)(O)C1Cc2cc3ccc(=O)oc3cc2O1 (stereo not given)
- Activity (HepG2 [1]): Non-Toxic
- Activity (HepG2 [2]): inactive

Compound: CC1(C)Oc2ccc3ccc(=O)oc3c2CC1OC(=O)/C=C/c1ccccc1 (stereo not given)
- Activity (HepG2 [1]): Non-Toxic
- Activity (HepG2 [2]): inactive

Compound: COc1cc(/C=C/C(=O)OC2Cc3c(ccc4ccc(=O)oc34)OC2(C)C)ccc1O (stereo not given)
- Activity (HepG2 [1]): Non-Toxic
- Activity (HepG2 [2]): inactive

Compound: CC(C)(OC(=O)/C=C/c1ccc(O)cc1)C1Cc2cc3ccc(=O)oc3cc2O1 (stereo not given)
- Activity (HepG2 [1]): Non-Toxic
- Activity (HepG2 [2]): inactive

Compound: CC(C)(OC(=O)/C=C/c1ccc(O)cc1)C1Cc2c(ccc3ccc(=O)oc23)O1 (stereo not given)
- Activity (HepG2 [1]): Non-Toxic
- Activity (HepG2 [2]): inactive

Compound: COC(=O)/C=C/c1ccc(O)c(O)c1 [METHYLCAFFEATE]
- Activity (HepG2 [2]): 31%
- EC50 [3]: 1.5 µM

Compound: CC1(C)Oc2ccc3ccc(=O)oc3c2CC1O (stereo not given) [LOMATIN]
- Activity (HepG2 [1]): Non-Toxic
- Activity (HepG2 [2]): inactive

Compound: CC1(C)Oc2ccc3ccc(=O)oc3c2CC1OC(=O)/C=C/c1ccc(O)c(O)c1 (stereo not given)
- Activity (HepG2 [1]): Non-Toxic
- Activity (HepG2 [2]): 86%
- Activity (HepG2 [4]): 39%
- Activity (HepG2 [5]): Active
- EC50 [3]: 3.06 µM

Compound: CC1(C)Oc2cc3oc(=O)ccc3cc2CC1O (stereo not given)
- Activity (HepG2 [1]): Non-Toxic
- Activity (HepG2 [2]): inactive

Compound: CC1(C)Oc2ccc3ccc(=O)oc3c2CC1OC(=O)/C=C/c1ccc(O)cc1 (stereo not given)
- Activity (HepG2 [1]): Non-Toxic
- Activity (HepG2 [2]): inactive
